Measurements: ChEMBL document CHEMBL4152256, “Structure-activity relationship of new antimalarial 1-aryl-3-susbtituted propanol derivatives: Synthesis, preliminary toxicity profiling, parasite life cycle stage studies, target exploration, and targeted delivery” (Eur J Med Chem, 2018)

Experiments:
Plasmodium falciparum [1] = experiment: Antiplasmodial activity against chloroquine-sensitive Plasmodium falciparum 3D7 by [3H]-hypoxanthine incorporation assay; format: functional, organism-based; details: Plasmodium falciparum, 3D7
How it was run: (§1)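 Blood-stage P. falciparum 3D7 and FCR-3 were tested by a modified [3H]-hypoxanthine incorporation assay. Chloroquine was the reference in all runs.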

[2] = Genotoxicity in Salmonella typhimurium TA1535 harboring pSK1002 assessed as survival at 0.002 mg/ml in presence of Sprague-Dawley rat liver S9 fraction after by SOS/umu assay relative to control; format: toxicity, organism-based; details: salmonella enterica subsp. enterica serovar typhimurium, read-out: Survival
[3] = Genotoxicity in Salmonella typhimurium TA1535 harboring pSK1002 assessed as umu gene induction at 0.001 mg/ml in absence of Sprague-Dawley rat liver S9 fraction after by SOS/umu assay relative to control; format: toxicity, organism-based; details: salmonella enterica subsp. enterica serovar typhimurium, read-out: FC
[4] = Genotoxicity in Salmonella typhimurium TA1535 harboring pSK1002 assessed as umu gene induction at 0.0002 mg/ml in presence of Sprague-Dawley rat liver S9 fraction after by SOS/umu assay relative to control; format: toxicity, organism-based; details: salmonella enterica subsp. enterica serovar typhimurium, read-out: FC
Plasmodium falciparum [5] = experiment: Antiplasmodial activity against multidrug-resistant Plasmodium falciparum FCR-3 by [3H]-hypoxanthine incorporation assay; format: functional, organism-based, FCR-3/Gambia; details: Plasmodium falciparum, FCR-3/Gambia; how it was run: as §1
[6] = Genotoxicity in Salmonella typhimurium TA1535 harboring pSK1002 assessed as survival at 0.008 mg/ml in presence of Sprague-Dawley rat liver S9 fraction after by SOS/umu assay relative to control; format: toxicity, organism-based; details: salmonella enterica subsp. enterica serovar typhimurium, read-out: Survival
[7] = Genotoxicity in Salmonella typhimurium TA1535 harboring pSK1002 assessed as survival at 0.001 mg/ml in absence of Sprague-Dawley rat liver S9 fraction after by SOS/umu assay relative to control; format: toxicity, organism-based; details: salmonella enterica subsp. enterica serovar typhimurium, read-out: Survival
[8] = Genotoxicity in Salmonella typhimurium TA1535 harboring pSK1002 assessed as survival at 0.001 mg/ml in presence of Sprague-Dawley rat liver S9 fraction after by SOS/umu assay relative to control; format: toxicity, organism-based; details: salmonella enterica subsp. enterica serovar typhimurium, read-out: Survival
[9] = Genotoxicity in Salmonella typhimurium TA1535 harboring pSK1002 assessed as umu gene induction at 0.002 mg/ml in absence of Sprague-Dawley rat liver S9 fraction after by SOS/umu assay relative to control; format: toxicity, organism-based; details: salmonella enterica subsp. enterica serovar typhimurium, read-out: FC
[10] = Genotoxicity in Salmonella typhimurium TA1535 harboring pSK1002 assessed as survival at 0.004 mg/ml in absence of Sprague-Dawley rat liver S9 fraction after by SOS/umu assay relative to control; format: toxicity, organism-based; details: salmonella enterica subsp. enterica serovar typhimurium, read-out: Survival
[11] = Genotoxicity in Salmonella typhimurium TA1535 harboring pSK1002 assessed as umu gene induction at 0.004 mg/ml in presence of Sprague-Dawley rat liver S9 fraction after by SOS/umu assay relative to control; format: toxicity, organism-based; details: salmonella enterica subsp. enterica serovar typhimurium, read-out: FC
[12] = Genotoxicity in Salmonella typhimurium TA1535 harboring pSK1002 assessed as survival at 0.0005 mg/ml in absence of Sprague-Dawley rat liver S9 fraction after by SOS/umu assay relative to control; format: toxicity, organism-based; details: salmonella enterica subsp. enterica serovar typhimurium, read-out: Survival
[13] = Genotoxicity in Salmonella typhimurium TA1535 harboring pSK1002 assessed as umu gene induction at 0.016 mg/ml in absence of Sprague-Dawley rat liver S9 fraction after by SOS/umu assay relative to control; format: toxicity, organism-based; details: salmonella enterica subsp. enterica serovar typhimurium, read-out: FC
[14] = Genotoxicity in Salmonella typhimurium TA1535 harboring pSK1002 assessed as umu gene induction at 0.004 mg/ml in absence of Sprague-Dawley rat liver S9 fraction after by SOS/umu assay relative to control; format: toxicity, organism-based; details: salmonella enterica subsp. enterica serovar typhimurium, read-out: FC
[15] = Cytotoxicity against human HepG2A16 cells by MTT assay; format: cell-based; details: HepG2A16 cells
How it was run: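 MTT viability assay on HepG2-A16 cells, giving CC50 values.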

[16] = Genotoxicity in Salmonella typhimurium TA1535 harboring pSK1002 assessed as survival at 0.016 mg/ml in presence of Sprague-Dawley rat liver S9 fraction after by SOS/umu assay relative to control; format: toxicity, organism-based; details: salmonella enterica subsp. enterica serovar typhimurium, read-out: Survival
[17] = Genotoxicity in Salmonella typhimurium TA1535 harboring pSK1002 assessed as survival at 0.004 mg/ml in presence of Sprague-Dawley rat liver S9 fraction after by SOS/umu assay relative to control; format: toxicity, organism-based; details: salmonella enterica subsp. enterica serovar typhimurium, read-out: Survival
[18] = Genotoxicity in Salmonella typhimurium TA1535 harboring pSK1002 assessed as umu gene induction at 0.002 mg/ml in presence of Sprague-Dawley rat liver S9 fraction after by SOS/umu assay relative to control; format: toxicity, organism-based; details: salmonella enterica subsp. enterica serovar typhimurium, read-out: FC
[19] = Genotoxicity in Salmonella typhimurium TA1535 harboring pSK1002 assessed as survival at 0.016 mg/ml in absence of Sprague-Dawley rat liver S9 fraction after by SOS/umu assay relative to control; format: toxicity, organism-based; details: salmonella enterica subsp. enterica serovar typhimurium, read-out: Survival
[20] = Genotoxicity in Salmonella typhimurium TA1535 harboring pSK1002 assessed as survival at 0.008 mg/ml in absence of Sprague-Dawley rat liver S9 fraction after by SOS/umu assay relative to control; format: toxicity, organism-based; details: salmonella enterica subsp. enterica serovar typhimurium, read-out: Survival
[21] = Solubility of the compound in DSPC:cholesterol:DSPE-PEG2000-Mal:DOPE-Rho lipid mixture at 250 uM; format: physicochemical
How it was run: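 Compound added at 250 µM drug to the initial liposome lipid mixture (10 mM total lipid); precipitation and UV-visible absorbance above 300 nm assessed after encapsulation, removal of unencapsulated material and extraction with 1% w/v SDS in RPMI-A.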

[22] = Genotoxicity in Salmonella typhimurium TA1535 harboring pSK1002 assessed as survival at 0.0005 mg/ml in presence of Sprague-Dawley rat liver S9 fraction after by SOS/umu assay relative to control; format: toxicity, organism-based; details: salmonella enterica subsp. enterica serovar typhimurium, read-out: Survival
[23] = Genotoxicity in Salmonella typhimurium TA1535 harboring pSK1002 assessed as survival at 0.0002 mg/ml in absence of Sprague-Dawley rat liver S9 fraction after by SOS/umu assay relative to control; format: toxicity, organism-based; details: salmonella enterica subsp. enterica serovar typhimurium, read-out: Survival
[24] = Genotoxicity in Salmonella typhimurium TA1535 harboring pSK1002 assessed as umu gene induction at 0.008 mg/ml in presence of Sprague-Dawley rat liver S9 fraction after by SOS/umu assay relative to control; format: toxicity, organism-based; details: salmonella enterica subsp. enterica serovar typhimurium, read-out: FC
[25] = Genotoxicity in Salmonella typhimurium TA1535 harboring pSK1002 assessed as umu gene induction at 0.0005 mg/ml in presence of Sprague-Dawley rat liver S9 fraction after by SOS/umu assay relative to control; format: toxicity, organism-based; details: salmonella enterica subsp. enterica serovar typhimurium, read-out: FC
[26] = Genotoxicity in Salmonella typhimurium TA1535 harboring pSK1002 assessed as umu gene induction at 0.008 mg/ml in absence of Sprague-Dawley rat liver S9 fraction after by SOS/umu assay relative to control; format: toxicity, organism-based; details: salmonella enterica subsp. enterica serovar typhimurium, read-out: FC
[27] = Genotoxicity in Salmonella typhimurium TA1535 harboring pSK1002 assessed as survival at 0.002 mg/ml in absence of Sprague-Dawley rat liver S9 fraction after by SOS/umu assay relative to control; format: toxicity, organism-based; details: salmonella enterica subsp. enterica serovar typhimurium, read-out: Survival
[28] = Genotoxicity in Salmonella typhimurium TA1535 harboring pSK1002 assessed as umu gene induction at 0.001 mg/ml in presence of Sprague-Dawley rat liver S9 fraction after by SOS/umu assay relative to control; format: toxicity, organism-based; details: salmonella enterica subsp. enterica serovar typhimurium, read-out: FC
[29] = Genotoxicity in Salmonella typhimurium TA1535 harboring pSK1002 assessed as survival at 0.0002 mg/ml in presence of Sprague-Dawley rat liver S9 fraction after by SOS/umu assay relative to control; format: toxicity, organism-based; details: salmonella enterica subsp. enterica serovar typhimurium, read-out: Survival
[30] = Genotoxicity in Salmonella typhimurium TA1535 harboring pSK1002 assessed as umu gene induction at 0.016 mg/ml in presence of Sprague-Dawley rat liver S9 fraction after by SOS/umu assay relative to control; format: toxicity, organism-based; details: salmonella enterica subsp. enterica serovar typhimurium, read-out: FC
[31] = Selectivity index, ratio of CC50 for human HepG2A16 cells by MTT assay to IC50 for multidrug-resistant Plasmodium falciparum FCR-3; format: toxicity; details: HepG2A16 cells, read-out: Ratio CC50/IC50
How it was run: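 HepG2-A16 human hepatoma cells were tested by MTT viability assay to give CC50. Blood-stage activity was measured against the multidrug-resistant P. falciparum FCR-3 strain by [3H]-hypoxanthine incorporation to give IC50. SI = CC50 HepG2 / FCR-3 IC50.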

[32] = Genotoxicity in Salmonella typhimurium TA1535 harboring pSK1002 assessed as umu gene induction at 0.0002 mg/ml in absence of Sprague-Dawley rat liver S9 fraction after by SOS/umu assay relative to control; format: toxicity, organism-based; details: salmonella enterica subsp. enterica serovar typhimurium, read-out: FC
[33] = Genotoxicity in Salmonella typhimurium TA1535 harboring pSK1002 assessed as umu gene induction at 0.0005 mg/ml in absence of Sprague-Dawley rat liver S9 fraction after by SOS/umu assay relative to control; format: toxicity, organism-based; details: salmonella enterica subsp. enterica serovar typhimurium, read-out: FC

SMILES	IC50 (Plasmodium falciparum [1])	viability at 0.002 mg/ml [2]	fold induction at 0.001 mg/ml [3]	fold induction at 0.0002 mg/ml [4]	IC50 (Plasmodium falciparum [5])	viability at 0.001 mg/ml [7]	viability at 0.001 mg/ml [8]	fold induction at 0.002 mg/ml [9]	viability at 0.004 mg/ml [10]	fold induction at 0.004 mg/ml [11]	viability at 0.0005 mg/ml [12]	fold induction at 0.004 mg/ml [14]	CC50 [15]	viability at 0.004 mg/ml [17]	fold induction at 0.002 mg/ml [18]	solubility [21]	viability at 0.0005 mg/ml [22]	viability at 0.0002 mg/ml [23]	fold induction at 0.0005 mg/ml [25]	viability at 0.002 mg/ml [27]	further results
OC(CCN1CCN(C(c2ccccc2)c2ccccc2)CC1)c1ccc(Cl)cc1 (stereo unspecified)	24.9 µM	88.9%	1.1	1	3.93 µM	106%	96.7%	1	102%	1	110%	1	462 µM	89.5%	0.7	Insoluble	94.3%	105%	0.6	108%	viability at 0.008 mg/ml [6]: 98.8%; fold induction at 0.016 mg/ml [13]: 0.9; viability at 0.016 mg/ml [16]: 86.6%; viability at 0.016 mg/ml [19]: 112%; viability at 0.008 mg/ml [20]: 125%; fold induction at 0.008 mg/ml [24]: 0.9; fold induction at 0.008 mg/ml [26]: 0.9; fold induction at 0.001 mg/ml [28]: 0.6; viability at 0.0002 mg/ml [29]: 96.4%; fold induction at 0.016 mg/ml [30]: 1.1; selectivity ratio [31]: 118; fold induction at 0.0002 mg/ml [32]: 1; fold induction at 0.0005 mg/ml [33]: 0.9
OC(CCN1CCN(C(c2ccccc2)c2ccccc2)CC1)c1ccc(Br)cc1 (stereo unspecified)	52.2 µM	85.9%	1	1	3.09 µM	98.3%	84.1%	1.1	114%	1	108%	1	351 µM	87.2%	0.8	Insoluble	104%	107%	0.5	105%	viability at 0.008 mg/ml [6]: 98.1%; fold induction at 0.016 mg/ml [13]: 0.8; viability at 0.016 mg/ml [16]: 87.8%; viability at 0.016 mg/ml [19]: 121%; viability at 0.008 mg/ml [20]: 116%; fold induction at 0.008 mg/ml [24]: 0.9; fold induction at 0.008 mg/ml [26]: 1.1; fold induction at 0.001 mg/ml [28]: 0.7; viability at 0.0002 mg/ml [29]: 96.7%; fold induction at 0.016 mg/ml [30]: 1; selectivity ratio [31]: 114; fold induction at 0.0002 mg/ml [32]: 0.8; fold induction at 0.0005 mg/ml [33]: 0.8
OC(CCN1CCN(C(c2ccccc2)c2ccccc2)CC1)c1ccc(F)c(Cl)c1 (stereo unspecified)	5.11 µM	73.1%	1	1	1.39 µM	105%	91.4%	1	119%	1.2	117%	0.8	269 µM	87.7%	1.1	Insoluble	97.7%	110%	0.9	103%	fold induction at 0.001 mg/ml [28]: 0.5; viability at 0.0002 mg/ml [29]: 92.3%; selectivity ratio [31]: 194; fold induction at 0.0002 mg/ml [32]: 0.8; fold induction at 0.0005 mg/ml [33]: 0.9
